Measured values published in ChEMBL document CHEMBL4368894, “Fluorine substituted methoxyphenylalkyl amides as potent melatonin receptor agonists” (Medchemcomm, 2019).
Calls of active or inactive are those of the source. No cut-off for these calls is given here.

Key:
[1] = molecular target: T1, Melatonin receptor type 1C (Xenopus laevis) (UniProt P49219); test: Antagonist activity at Melatonin receptor type 1C in Xenopus laevis melanophores assessed as inhibition of melatonin-induced pigment aggregation response pre-incubated 60 mins before melatonin addition by microtiter plate reader based absorbance detection assay; design: concentration or dose not given beside the values
T1 sequence (whole entry): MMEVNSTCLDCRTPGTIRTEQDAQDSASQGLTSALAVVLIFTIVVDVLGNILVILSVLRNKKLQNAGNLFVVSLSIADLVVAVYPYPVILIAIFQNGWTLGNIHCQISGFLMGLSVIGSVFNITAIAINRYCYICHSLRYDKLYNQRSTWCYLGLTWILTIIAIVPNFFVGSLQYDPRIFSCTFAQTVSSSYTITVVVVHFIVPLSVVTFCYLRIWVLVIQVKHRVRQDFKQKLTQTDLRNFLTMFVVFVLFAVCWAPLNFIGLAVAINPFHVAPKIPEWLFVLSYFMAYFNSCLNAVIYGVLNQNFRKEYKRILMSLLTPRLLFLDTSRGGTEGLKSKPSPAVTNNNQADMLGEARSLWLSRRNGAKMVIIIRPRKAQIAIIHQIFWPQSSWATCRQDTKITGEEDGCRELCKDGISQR
How it was run: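 Melanophores pre-equilibrated 1 h in 0.7 x L-15 medium containing 1 mg·mL⁻¹ bovine albumin. Antagonist (10⁻⁵ M) added 60 min ahead of melatonin, and melatonin concentration-response curves run with and without it. Pigment aggregation read as 630 nm absorbance change, 1-(A_f/A_i). pK_B taken as log(concentration ratio – 1) – log[antagonist]. Solvent at most 1% v/v.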

[2] = molecular target: T2, Melatonin receptor type 1C (Xenopus laevis, UniProt P49219); test: Agonist activity at Melatonin receptor type 1C in Xenopus laevis melanophores assessed as induction of pigment aggregation response by microtiter plate reader based absorbance detection assay
T2 sequence (P49219 whole entry): T1 sequence (whole entry)
How it was run: (§1)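 Cultured melanophores (about 6-8 x 10³ per well) switched to 0.7 x L-15 medium with 1 mg·mL⁻¹ bovine albumin 1 h before concentration-response runs, in which pigment stays dispersed. Aggregation read as absorbance at 630 nm before and after drug, expressed as fractional change 1-(A_f/A_i). Drugs diluted fresh from 10⁻² M methanol or DMSO stocks; final solvent at most 1% v/v.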

[3] = molecular target: T1, Melatonin receptor type 1C (Xenopus laevis); test: Agonist activity at Melatonin receptor type 1C in Xenopus laevis melanophores assessed as induction of pigment aggregation response by microtiter plate reader based absorbance detection assay relative to melatonin; how it was run: as §1
[4] = molecular target: T1, Melatonin receptor type 1C (Xenopus laevis); test: Antagonist activity at Melatonin receptor type 1C in Xenopus laevis melanophores assessed as inhibition of melatonin-induced pigment aggregation response up to 10^-4M pre-incubated 60 mins before melatonin addition by microtiter plate reader based absorbance detection assay

With `CC(=O)NCCc1c(Cc2ccccc2)[nH]c2ccccc12` the inhibition [1] was 100%.
For `CCCC(=O)NCCc1ccc(OC)c(F)c1`, the EC50 [2] was 1200 nM, the Efficacy [3] was 52% and the inhibition [1] was 48%.
`COc1cc(CNC(C)=O)ccc1F` was tested, and the EC50 [2] was 2090 nM, the Efficacy [3] was 83% and the inhibition [4] was “inactive”.
With `CCC(=O)NCc1ccc(F)c(OC)c1` the EC50 [2] was 2880 nM, the Efficacy [3] was 86% and the inhibition [4] was “inactive”.
With `CCC(=O)NCCc1ccc(F)c(OC)c1` the EC50 [2] was 85.1 nM, the Efficacy [3] was 100% and the inhibition [4] was “inactive”.
In the case of `CCCC(=O)NCC(C)(C)c1ccc(OC)c(F)c1`, the EC50 [2] is reported as 79.4 nM, the Efficacy [3] is reported as 100% and the inhibition [4] is reported as “inactive”.
`COc1cc(CCCNC(C)=O)ccc1F` was tested, and the EC50 [2] was 3.89 nM, the Efficacy [3] was 92% and the inhibition [4] was “inactive”.
`CCC(=O)NCCCc1ccc(OC)c(F)c1` showed an EC50 [2] of 871 nM, an Efficacy [3] of 78% and an inhibition [1] of 8%.
`CCCC(=O)NC(C)Cc1ccc(F)c(OC)c1` (stereo not drawn) was tested, and the EC50 [2] was 105 nM, the Efficacy [3] was 89% and the inhibition [4] was “inactive”.
For `COc1ccc(CCNC(C)=O)cc1F`, the EC50 [2] was 2400 nM, the Efficacy [3] was 80% and the inhibition [4] was “inactive”.
In the case of `CCCC(=O)NCC(C)(C)c1ccc(F)c(OC)c1`, the EC50 [2] is reported as 0.0229 nM, the Efficacy [3] is reported as 100% and the inhibition [4] is reported as “inactive”.
For `COc1ccc(F)c(CNC(C)=O)c1`, the EC50 [2] was 1950 nM, the Efficacy [3] was 100% and the inhibition [4] was “inactive”.
In the case of `CCC(=O)NCC(C)(C)c1ccc(OC)c(F)c1`, the EC50 [2] is reported as 93.3 nM, the Efficacy [3] is reported as 100% and the inhibition [4] is reported as “inactive”.
For `COc1ccc(CCCNC(C)=O)cc1F`, the EC50 [2] was 1820 nM, the Efficacy [3] was 79% and the inhibition [4] was “inactive”.
For `COc1ccc(C(C)(C)CNC(C)=O)cc1F`, the EC50 [2] was 81.3 nM, the Efficacy [3] was 100% and the inhibition [4] was “inactive”.
`CCCC(=O)NCCCc1ccc(OC)c(F)c1` was tested, and the EC50 [2] was 417 nM, the Efficacy [3] was 73% and the inhibition [1] was 19%.
In the case of `CCC(=O)NCc1cc(OC)ccc1F`, the EC50 [2] is reported as 2400 nM, the Efficacy [3] is reported as 69% and the inhibition [1] is reported as 23%.
`CCCC(=O)NCc1cc(OC)ccc1F` showed an EC50 [2] of 1350 nM, an Efficacy [3] of 43% and an inhibition [1] of 44%.
With `CCC(=O)NCCc1ccc(OC)c(F)c1` the EC50 [2] was 1350 nM, the Efficacy [3] was 80% and the inhibition [4] was “inactive”.
With `CCCC(=O)NCCc1cc(OC)ccc1F` the EC50 [2] was 251 nM, the Efficacy [3] was 100% and the inhibition [4] was “inactive”.
With `CCC(=O)NCCCc1cc(OC)ccc1F` the EC50 [2] was 3.72 nM, the Efficacy [3] was 100% and the inhibition [4] was “inactive”.
`COc1ccc(F)c(CCNC(C)=O)c1` was tested, and the EC50 [2] was 2450 nM, the Efficacy [3] was 100% and the inhibition [4] was “inactive”.
With `CCC(=O)NCC(C)(C)c1cc(OC)ccc1F` the EC50 [2] was 269 nM, the Efficacy [3] was 100% and the inhibition [4] was “inactive”.
`COc1cc(C(C)(C)CNC(C)=O)ccc1F` was tested, and the EC50 [2] was 1.82 nM, the Efficacy [3] was 100% and the inhibition [4] was “inactive”.
With `CCC(=O)NCC(C)(C)c1ccc(F)c(OC)c1` the EC50 [2] was 0.537 nM, the Efficacy [3] was 100% and the inhibition [4] was “inactive”.
For `CCCC(=O)NCc1ccc(OC)c(F)c1`, the EC50 [2] was 661 nM, the Efficacy [3] was 57% and the inhibition [1] was 37%.
In the case of `CCCC(=O)NCCCc1cc(OC)ccc1F`, the EC50 [2] is reported as 9.55 nM, the Efficacy [3] is reported as 100% and the inhibition [4] is reported as “inactive”.
With `CCCC(=O)NCCc1ccc(F)c(OC)c1` the EC50 [2] was 66.1 nM, the Efficacy [3] was 100% and the inhibition [4] was “inactive”.
`COc1ccc2[nH]cc(CCNC(C)=O)c2c1` [MELATONIN] was tested, and the EC50 [2] was 0.123 nM.
For `CCCC(=O)NCC(C)(C)c1cc(OC)ccc1F`, the EC50 [2] was 97.7 nM, the Efficacy [3] was 100% and the inhibition [4] was “inactive”.
`CCC(=O)NCCCc1ccc(F)c(OC)c1` was tested, and the EC50 [2] was 1.1 nM, the Efficacy [3] was 89% and the inhibition [4] was “inactive”.
In the case of `CCCC(=O)NCc1ccc(F)c(OC)c1`, the EC50 [2] is reported as 2510 nM, the Efficacy [3] is reported as 75% and the inhibition [4] is reported as “inactive”.
`CCC(=O)NCc1ccc(OC)c(F)c1` was tested, and the EC50 [2] was 1050 nM, the Efficacy [3] was 51% and the inhibition [1] was 24%.
For `COc1ccc(F)c(C(C)(C)CNC(C)=O)c1`, the EC50 [2] was 182 nM, the Efficacy [3] was 100% and the inhibition [4] was “inactive”.
In the case of `COc1ccc(F)c(CCCNC(C)=O)c1`, the EC50 [2] is reported as 20.4 nM, the Efficacy [3] is reported as 100% and the inhibition [4] is reported as “inactive”.
In the case of `CCC(=O)NCCc1cc(OC)ccc1F`, the EC50 [2] is reported as 794 nM, the Efficacy [3] is reported as 100% and the inhibition [4] is reported as “inactive”.
For `CCCC(=O)NCCCc1ccc(F)c(OC)c1`, the EC50 [2] was 0.891 nM, the Efficacy [3] was 89% and the inhibition [4] was “inactive”.
For `COc1cc(CCNC(C)=O)ccc1F`, the EC50 [2] was 275 nM, the Efficacy [3] was 100% and the inhibition [4] was “inactive”.
With `COc1ccc(CNC(C)=O)cc1F` the EC50 [2] was 1510 nM, the Efficacy [3] was 77% and the inhibition [4] was “inactive”.
